Experiments:
Format in all cases: functional
[1] = tested on: SUM149PT; experiment: Inhibition of sodium arachidonate-induced PGE2 production in human SUM149 cells assessed as PGE2 level per 1000 cells at 10 uM preincubated for 2 hrs before sodium arachidonate challenge measured after 2 hrs by competitive EIA (reference value: 3.15 +/- 0.19 pg/mL)
Method in brief: (§1)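 Cells seeded in triplicate, grown at 37°C, 5% CO2 to 80% confluence, washed with PBS, then given fresh medium with inhibitor (0.1, 1, 10 μM) or DMSO vehicle. After 2 h preincubation at 37°C, sodium arachidonate was added to 10 μM final for 2 h more. Supernatant PGE2 was measured by competitive EIA and normalized to trypsinized cell count (pg/mL/1000 cells). Three runs, mean ± SD.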

[2] = Inhibition of sodium arachidonate-induced PGE2 production in human SUM190 cells assessed as PGE2 level per 1000 cells at 0.1 uM preincubated for 2 hrs before sodium arachidonate challenge measured after 2 hrs by competitive EIA (reference value: 6.43 +/- 1.87 pg/mL); method in brief: as §1
[3] = tested on: SUM149PT; experiment: Inhibition of sodium arachidonate-induced PGE2 production in human SUM149 cells assessed as PGE2 level per 1000 cells at 0.1 uM preincubated for 2 hrs before sodium arachidonate challenge measured after 2 hrs by competitive EIA (reference value: 3.15 +/- 0.19 pg/mL); method in brief: as §1
[4] = tested on: SUM149PT; experiment: Inhibition of sodium arachidonate-induced PGE2 production in human SUM149 cells at 100 nM preincubated for 2 hrs before sodium arachidonate challenge measured after 2 hrs by competitive EIA; method in brief: as §1
[5] = tested on: SUM149PT; experiment: Inhibition of sodium arachidonate-induced PGE2 production in human SUM149 cells at 10 uM preincubated for 2 hrs before sodium arachidonate challenge measured after 2 hrs by competitive EIA; method in brief: as §1
[6] = Inhibition of sodium arachidonate-induced PGE2 production in human SUM190 cells assessed as PGE2 level per 1000 cells at 1 uM preincubated for 2 hrs before sodium arachidonate challenge measured after 2 hrs by competitive EIA (reference value: 6.43 +/- 1.87 pg/mL); method in brief: as §1
[7] = Inhibition of sodium arachidonate-induced PGE2 production in human SUM190 cells assessed as PGE2 level per 1000 cells at 10 uM preincubated for 2 hrs before sodium arachidonate challenge measured after 2 hrs by competitive EIA (reference value: 6.43 +/- 1.87 pg/mL); method in brief: as §1
[8] = tested on: SUM149PT; experiment: Inhibition of sodium arachidonate-induced PGE2 production in human SUM149 cells assessed as PGE2 level per 1000 cells at 1 uM preincubated for 2 hrs before sodium arachidonate challenge measured after 2 hrs by competitive EIA (reference value: 3.15 +/- 0.19 pg/mL); method in brief: as §1
[9] = tested on: SUM149PT; experiment: Inhibition of sodium arachidonate-induced PGE2 production in human SUM149 cells at 1 uM preincubated for 2 hrs before sodium arachidonate challenge measured after 2 hrs by competitive EIA; method in brief: as §1

SMILES	Activity [1] [pg/mL]	Activity [2] [pg/mL]	Activity [3] [pg/mL]	inhibition at 0.1 µM [4] [%]	inhibition at 10 µM [5] [%]	Activity [6] [pg/mL]	Activity [7] [pg/mL]	Activity [8] [pg/mL]	inhibition at 1 µM [9] [%]
CCOc1ccc(-c2cc(C)cn2-c2ccc(S(N)(=O)=O)cc2)cc1 [APRICOXIB]	0.11	2.1	0.97	70	97	0.5	0.22	0.28	91
Cc1ccc(-c2cc(C(F)(F)F)nn2-c2ccc(S(N)(=O)=O)cc2)cc1 [CELECOXIB]	0.13	2.87	1.19	–	–	0.81	0.18	0.43	–
